# Measured values reported in ChEMBL document CHEMBL5131497, “Design, Synthesis, and Characterization of TNP-2198, a Dual-Targeted Rifamycin-Nitroimidazole Conjugate with Potent Activity against Microaerophilic and Anaerobic Bacterial Pathogens” (J Med Chem, 2022).
# Tests used:
# Format in all cases: functional
# [1] = system: Helicobacter pylori; assay: Antibacterial activity against Helicobacter pylori ATCC 700392
# In short: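 Agar dilution per CLSI. Wild-type H. pylori ATCC 700392 (CB1531). Drugs prepared from 100× stocks as 2-fold dilutions in Mueller–Hinton agar with aged (≥2 weeks) sheep blood (5% v/v). Combinations were at 1:1 molar ratio. MIC read after 5 days at 35 °C under microaerobic atmosphere from a campylobacter gas-generating system.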
# [2] = system: Staphylococcus aureus; assay: Antibacterial activity against Staphylococcus aureus ATCC 29213
# [3] = system: Clostridioides difficile; assay: Antibacterial activity against Clostridioides difficile ATCC 9689
# [4] = system: Phocaeicola vulgatus; assay: Antibacterial activity against Bacteroides vulgatus MMX 8348
# [5] = system: Clostridioides difficile; assay: Antibacterial activity against rifampicin-resistant Clostridium difficile MMX 3587
# [6] = system: Bacteroides uniformis; assay: Antibacterial activity against Bacteroides uniformis MMX 1277
# [7] = system: Peptostreptococcus sp.; assay: Antibacterial activity against Peptostreptococcus magnus ATCC 14956
# [8] = system: Bacteroides fragilis; assay: Antibacterial activity against metronidazole-resistant Bacteroides fragilis MMX 3387
# [9] = system: Campylobacter gracilis; assay: Antibacterial activity against Bacteroides gracilis ATCC 33236 MMX 1270
# [10] = system: Prevotella disiens; assay: Antibacterial activity against Prevotella disiens MMX 3457
# [11] = system: Bacteroides thetaiotaomicron; assay: Antibacterial activity against metronidazole-resistant Bacteroides thetaiotaomicron MMX 3409
# [12] = system: Clostridioides difficile; assay: Antibacterial activity against Clostridioides difficile BAA 1382
# [13] = system: Clostridioides difficile; assay: Antibacterial activity against rifampicin-resistant Clostridioides difficile harboring rpoBQ489K mutant
# [14] = system: Helicobacter pylori; assay: Antibacterial activity against rifampicin resistant Helicobacter pylori harboring rpoBL525I/D530N mutant
# [15] = system: Helicobacter pylori; assay: Antibacterial activity against Helicobacter pylori infected in C57/BL6 mouse assessed as bacterial load in stomach at 1 mg/kg administered twice daily via oral gavage starting from 7 days post inoculation and administered for 7 days in presence of 10 mg/kg clarithromycin and 20 mg/kg amoxicillin (reference value: 5.25 log10CFU); settings: time 7 day
SMILES,MIC [1],MIC [2],MIC [3],also measured
CO[C@H]1/C=C/O[C@@]2(C)Oc3c(C)c(O)c4c(O)c(c(N5CCN(C(=O)c6ccc(OCC7(C)Cn8cc([N+](=O)[O-])nc8O7)cc6)CC5)c(O)c4c3C2=O)NC(=O)/C(C)=C\C=C\[C@H](C)[C@H](O)[C@@H](C)[C@@H](O)[C@@H](C)[C@H](OC(C)=O)[C@@H]1C (stereo partly specified),4 µg/mL,0.25 µg/mL,,
CO[C@H]1/C=C/O[C@@]2(C)Oc3c(C)c(O)c4c(O)c(c(N5CCN(CC6(C)Cn7cc([N+](=O)[O-])nc7O6)CC5)c(O)c4c3C2=O)NC(=O)/C(C)=C\C=C\[C@H](C)[C@H](O)[C@@H](C)[C@@H](O)[C@@H](C)[C@H](OC(C)=O)[C@@H]1C (stereo partly specified),0.25 µg/mL,0.008 µg/mL,0.001 µg/mL,
CO[C@H]1/C=C/O[C@@]2(C)Oc3c(C)c(O)c4c(O)c(c(N5CCN(c6ccc(OCC7(C)Cn8cc([N+](=O)[O-])nc8O7)cc6)CC5)c(O)c4c3C2=O)NC(=O)/C(C)=C\C=C\[C@H](C)[C@H](O)[C@@H](C)[C@@H](O)[C@@H](C)[C@H](OC(C)=O)[C@@H]1C (stereo partly specified),1 µg/mL,0.015 µg/mL,0.03 µg/mL,
CO[C@H]1/C=C/O[C@@]2(C)Oc3c(C)c(O)c4c(c3C2=O)C2=NC3(CCN(Cc5ccc(CO[C@@H]6COc7nc([N+](=O)[O-])cn7C6)cc5)CC3)NC2=C(NC(=O)/C(C)=C\C=C\[C@H](C)[C@H](O)[C@@H](C)[C@@H](O)[C@@H](C)[C@H](OC(C)=O)[C@@H]1C)C4=O,0.03 µg/mL,0.03 µg/mL,0.001 µg/mL,
CO[C@H]1/C=C/O[C@@]2(C)Oc3c(C)c(O)c4c(O)c(c(N5CCN(C(=O)CO[C@@H]6COc7nc([N+](=O)[O-])cn7C6)CC5)c(O)c4c3C2=O)NC(=O)/C(C)=C\C=C\[C@H](C)[C@H](O)[C@@H](C)[C@@H](O)[C@@H](C)[C@H](OC(C)=O)[C@@H]1C,4 µg/mL,2 µg/mL,,
CCC[C@@H]1C[C@@H](C(=O)N[C@@H]([C@H]2O[C@H](SC)[C@H](O)[C@@H](O)[C@H]2O)[C@H](C)Cl)N(C)C1 [CLINDAMYCIN],,,,MIC [4]: 0.25 µg/mL; MIC [5]: 8 µg/mL; MIC [6]: 0.25 µg/mL; MIC [7]: 1 µg/mL; MIC [8]: 2 µg/mL; MIC [9]: 0.06 µg/mL; MIC [10]: 0.25 µg/mL; MIC [11]: > 64 µg/mL
CO[C@H]1/C=C/O[C@@]2(C)Oc3c(C)c(O)c4c(=O)c(c5oc6cc(N7CCN(CCn8c([N+](=O)[O-])cnc8C)CC7)cc(O)c6nc-5c4c3C2=O)NC(=O)/C(C)=C\C=C\[C@H](C)[C@H](O)[C@@H](C)[C@@H](O)[C@@H](C)[C@H](OC(C)=O)[C@@H]1C,0.004 µg/mL,< 0.03 µg/mL,0.002 µg/mL,MIC [12]: 0.001 µg/mL; MIC [13]: 2 µg/mL; MIC [14]: 0.5 µg/mL
O=[N+]([O-])c1cn2c(n1)OC[C@@H](OCc1ccc(OC(F)(F)F)cc1)C2 [PRETOMANID],2 µg/mL,> 32 µg/mL,16 µg/mL,
COc1ccc2[nH]c([S+]([O-])Cc3ncc(C)c(OC)c3C)nc2c1 (stereo unspecified) [OMEPRAZOLE],,,,Activity [15]: 1.7 log10CFU
CO[C@H]1/C=C/O[C@@]2(C)Oc3c(C)c(O)c4c(=O)c(c5oc6cc(N7CCN(c8ccc(OCC9(C)Cn%10cc([N+](=O)[O-])nc%10O9)cc8)CC7)cc(O)c6nc-5c4c3C2=O)NC(=O)/C(C)=C\C=C\[C@H](C)[C@H](O)[C@@H](C)[C@@H](O)[C@@H](C)[C@H](OC(C)=O)[C@@H]1C (stereo partly specified),0.06 µg/mL,< 0.008 µg/mL,0.03 µg/mL,
CO[C@H]1/C=C/O[C@@]2(C)Oc3c(C)c(O)c4c(c3C2=O)C2=NC3(CCN(CC5Cn6cc([N+](=O)[O-])nc6O5)CC3)NC2=C(NC(=O)/C(C)=C\C=C\[C@H](C)[C@H](O)[C@@H](C)[C@@H](O)[C@@H](C)[C@H](OC(C)=O)[C@@H]1C)C4=O (stereo partly specified),0.06 µg/mL,0.015 µg/mL,,
